Source: PubChem BioAssay
The source made the active and inactive calls.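 Rule for the calls: active = primary screen active whose calcium signal fell more than 3 SD beyond the full-serotonin control mean in both duplicate plates; inactive = the rest.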

Test: serotonin-gated TRPC4 signal block – cell-based, second counter screen, HEK293 TRPC4/5HT1a, Fluo-4, counter-screen for TRPC4 inhibitor project, confirmation (AID 434978);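 for outcome: serotonin given first at submaximal then at maximal dose after compound preincubation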
Conditions: Fluo-4 calcium flux, at 10 µM, serotonin added to trigger calcium flux; hits give high values
How it was run: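 System: HEK293 line stably carrying TRPC4 plus 5HT1a receptor. Schedule: 110 s each for compound, submaximal and ECmax serotonin. Technique: kinetic Fluo-4 fluorescence readout of calcium flux. Replication: duplicate plates.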

Structure (SMILES)	outcome	inhibition
CCCc1nc2oc3c(NCCCN(C)C)ncnc3c2c2c1CCCC2	inactive	
O=C(/C=C/c1ccc(Cl)cc1)N(Cc1ccccc1)C1CCS(=O)(=O)C1 (centres undefined)	inactive	
COc1ccc(NS(=O)(=O)c2ccc3ccccc3c2)c2ncccc12	inactive	
CN(C)S(=O)(=O)N1CCC(CCCC2CCN(S(=O)(=O)N(C)C)CC2)CC1	inactive	
COc1cc(C2(c3ccc(O)c(OC)c3)C(=O)Nc3c(C)cc(Br)cc32)ccc1O	inactive	
COC(=O)C(CC(=O)Nc1cc(C)ccc1C)Nc1ccccc1OC (centres undefined)	inactive	
CC(C)CCc1noc(CN2CCN(c3ccc(Cl)cn3)CC2)n1	inactive	
Cc1cc(OCCN2CCCC2)ccc1[N+](=O)[O-]	inactive	
CSc1ccc(S(=O)(=O)NCC(=O)OCC(=O)N(C)Cc2ccccc2)cc1[N+](=O)[O-]	inactive	
O=C(COC(=O)c1ccccc1C(=O)N1CCN(c2ccccc2)CC1)Nc1ccc(F)cc1	inactive	
CCCCCCCCCC[n+]1cccc2c3ccccc3ccc21	inactive	
Cc1nn(-c2cc(C(F)(F)F)ccc2Cl)c2nc(C(Cl)(Cl)Cl)[nH]c(=O)c12	inactive	
Cc1cc2oc(C(=O)N(Cc3cccs3)C3CCS(=O)(=O)C3)cc(=O)c2cc1Cl (centres undefined)	inactive	
CN(C)CCCN(C(=O)CCc1ccccc1)c1nc2ccc(F)cc2s1	inactive	
Cc1ccc(C(=O)O)cc1N=Cc1cc(Br)cc(Br)c1O	inactive	
N=c1c2c3c(sc2ncn1Cc1ccccc1)CCCC3	inactive	
Cn1c2ccccc2c(=O)c2c(=O)n(-c3ccccc3)c(-c3ccc(C(C)(C)C)cc3)nc21	inactive	
CCCNc1nc2ccccc2n2c(C)nnc12	inactive	
CC(C)NS(=O)(=O)c1ccc(NC(=O)C(C)Oc2ccc(C(=O)c3ccccc3)cc2)cc1 (centres undefined)	inactive	
O=C1C=CC(=O)N1CCNc1ncc(C(F)(F)F)cc1Cl	inactive	

Structure (SMILES)	outcome	inhibition
CCN1CCN(c2ccc(S(=O)(=O)N3CCCCC3)cc2NC(=O)c2cccc(F)c2)CC1	inactive	
CCn1c2ccc(F)cc2c2nnc(NN)nc21	inactive	
CCCN1Cc2cccc(C(=O)N3CCN(c4cc(Cl)ccc4C)CC3)c2C1=O	inactive	
Cc1ccc2c(c1)C1CN(C)CCC1N2C(=S)NC(=O)c1ccc(Br)cc1 (centres undefined)	inactive	
CCCCN(CC)CCCNC(=O)c1cc2cc3ccc(C)cc3nc2o1	inactive	
COc1cc(NC(=O)CSc2ncnc3sc4c(c23)CCC(C)C4)c(C(=O)O)cc1OC (centres undefined)	inactive	
CN(CCCNC(=O)CCCOc1cc(=O)n(C)c2ccccc12)Cc1ccccc1	inactive	
O=S(=O)(NCC1NCCc2ccccc21)c1ccccc1 (centres undefined)	inactive	
Cc1cc(C)c2c(=O)n(CC(=O)Nc3cccc(Cl)c3C)sc2n1	inactive	
O=C(Nc1ccnn1C1CCN(Cc2cc3ccccc3[nH]2)CC1)C1CCOC1 (centres undefined)	inactive	
CC(Oc1ccc(Cl)cc1Cl)C(=O)N(C)c1ccccc1 (centres undefined)	inactive	
O=C(C1=C[C@H](c2ccc(C(F)(F)F)cc2)C[C@H](OCCCCO)O1)N1CCOCC1	inactive	
O=C(O)CCCN1C(=O)/C(=C\c2ccc(-c3nc4ccccc4s3)o2)SC1=S	inactive	
O=c1c2ccccc2nc(COc2ccccc2)n1/N=C/c1cc([N+](=O)[O-])ccc1O	inactive	
O=C(CCN1CCN(Cc2ccccc2)CC1)Nc1cccc(Br)c1	inactive	
O=C(NC1CCCC1)c1cc2ccccc2o1	inactive	
Cc1cc(/C=N/NC(=O)c2cccc([N+](=O)[O-])c2)c(C)n1-c1ccc(Cl)cc1Cl		35.8% (active)
CCN(CC)c1ncnc2sc3c(c12)CCC3	inactive	
CC(=O)c1nn(-c2cccc(Br)c2)cc1C(=O)c1cccc2ccccc12	inactive	
